OXTR agonist: human OXTR agonists, primary screen, fluorescence, CHO-OTR cells, Fluo-8 calcium | Oxytocin receptor (Homo sapiens), P30559 | Fluo-8 calcium fluorescence; normalized: DMSO 0%, oxytocin 100% | activation, % at 3 µM | hit rate 0.32% among 320,000;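 active = activation above the mean of all tested compounds plus 3 SD, cutoff set per screening run, cut at about 20% in these data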;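 note: peak over basal fluorescence ratio from a 100 s FLIPR kinetic read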
Target sequence (P30559 whole entry, looked up): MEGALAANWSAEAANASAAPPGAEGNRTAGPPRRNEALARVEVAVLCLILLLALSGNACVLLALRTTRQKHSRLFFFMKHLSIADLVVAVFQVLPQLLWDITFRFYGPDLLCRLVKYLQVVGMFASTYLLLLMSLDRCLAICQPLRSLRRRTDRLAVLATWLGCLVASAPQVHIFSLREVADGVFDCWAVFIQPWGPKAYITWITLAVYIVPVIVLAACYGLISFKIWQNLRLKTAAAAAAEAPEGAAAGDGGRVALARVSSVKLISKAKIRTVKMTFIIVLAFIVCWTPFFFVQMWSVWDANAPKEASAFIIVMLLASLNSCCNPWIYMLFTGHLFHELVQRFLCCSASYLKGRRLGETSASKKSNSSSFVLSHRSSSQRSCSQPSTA
TAAR1 antag: human TAAR1 antagonists, primary screen, Fluo-8 calcium fluorescence, CHO RD-HGA16 cells. Trace amine-associated receptor 1 (Homo sapiens), Q96RJ0. antagonist. inhibition, % at 3 µM. hit rate 1.5% among 360,000;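 active = inhibition above a per-plate cutoff, the mean inhibition of test compounds on that plate plus 3 SD, cut at about 49% in these data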;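 note: 0% = DMSO plus EC80 beta-PEA response and 100% = DMSO alone without agonist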
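Test system – hTAAR1-expressing CHO RD-HGA16 cells, Gα16-coupled · Also added – β-PEA at EC80 concentration, post-compound challenge · Compound – 3 µM, single point · Incubation – dye loading 75 min at 37 °C, then 30 min room temperature · Measured by – Fluo-8 intracellular calcium dye fluorescence, real-time kinetic reads · Benchmarks – vehicle and agonist controls · Replicates – singlicate, one well per test compound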
V1R ag counter: agonists of human V1a receptor, primary screen, counter-screen for OXTR agonist project, fluorescence, CHO-V1R cells. Vasopressin V1a receptor (Homo sapiens), P37288. Fluo-8 calcium fluorescence, agonist mode; 0% DMSO, 100% 3 nM vasopressin. activation, % at 3 µM. hit rate 0.25% among 320,000;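 active = activation above the mean activation of all tested compounds plus 3 SD, per screening run, cut at about 20% in these data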;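 note: signal is peak over basal fluorescence ratio across a 100 second FLIPR read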
TAAR1 ag: human TAAR1 agonists, primary screen, Fluo-8 calcium fluorescence, CHO RD-HGA16 cells; vehicle wells 0%, saturating PEA agonist 100%; activation, % at 3 µM; hit rate 0.99% among 360,000; Trace amine-associated receptor 1 (Homo sapiens), Q96RJ0;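 active = activation above the mean activation of all test compounds in the run plus 3 SD, cut at about 38% in these data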
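Assay system – CHO-derived RD-HGA16 cells with stable Gα16 and human TAAR1 · Compound dosing – one-point dosing at 3 µM (nominal) · Incubation – 17-24 h seeding, 75 min 37 °C dye, 30 min RT · Measured by – kinetic Fluo-8 calcium fluorescence · Control set – DMSO vehicle as 0%, PEA at EC100 as 100% · Repeats – single well for each compound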
OXTR potentiator: human OXTR potentiators, primary screen, fluorescence, CHO-OTR cells, Fluo-8 calcium; Fluo-8 calcium fluorescence, potentiator mode; 0% = oxytocin EC15, 100% = EC100; activation, % at 3 µM; AID 2445, 2010; hit rate 0.061% among 320,000;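 active = activation above that plate's cutoff, the mean activation of tested compounds plus 3 SD, cut at about 6.6% in these data, passing the limit was not always enough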;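 note: 100% uses oxytocin at 75 nM as the full agonist control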
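Assay system: CHO-OTR cells, human receptor / Also added: oxytocin at about EC15, sub-maximal agonist stimulus / Dosing: single dose, 3.0 µM nominal final compound concentration / Incubation: 6 min pre-incubation, 100 s read / Technique: Fluo-8 calcium dye fluorescence / Read-out: % activation vs EC15 and EC100 oxytocin / Benchmarks: EC15 oxytocin low, 75 nM oxytocin high / Replicates: singlicate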
* = called active by the depositor; . = no result given. An excerpt weighted towards active compounds, which were near 2.3% of everything screened.

SMILES	OXTR agonist	TAAR1 antag	V1R ag counter	TAAR1 ag	OXTR potentiator
c1ccc(COn2nnc3ccccc32)c(COn2nnc3ccccc32)c1	3	55*	1	8	-15
COc1ccc(OC)c(NC(=O)C(=O)NNC(=O)C23CC4CC(CC(C4)C2)C3)c1	5	-19	13	54*	-15
COc1ccccc1CC(=O)Nc1ccon1	0	-6	-1	2	0
COc1ccc(NC(=S)NCCc2ccccc2)c(C)c1	-1	-8	-1	0	-11
COCCNC(=S)N(C)[C@H]1C[C@H]2c3[nH]c4cccc(-c5ccccc5)c4c3CCN2C(=O)[C@H]1[C@H](C)O	.	-7	.	1	.
CN(C(=O)COC(=O)c1ccc([N+](=O)[O-])cc1)c1ccccc1	-1	5	2	0	-13
CCCC[C@@H]1CNCCN1CCc1cc(C(F)(F)F)cc(C(F)(F)F)c1	5	-18	2	24	-4
O=C(COC(=O)/C=C/c1ccco1)Nc1cc(S(=O)(=O)N2CCOCC2)ccc1Cl	0	-20	9	1	-5
COc1ccc(NC(=O)CSCC(=O)N2CCN(c3cccc(C(F)(F)F)c3)CC2)cc1	5	-15	6	0	-9
C=CC[C@@H](CC(=O)N[C@@H](CO)Cc1ccccc1)C(=O)N[C@H](COC(=O)[C@H](CC=C)CC(=O)OC(C)(C)C)Cc1c[nH]c2ccccc12	1	52*	1	13	-7
COc1cccc(C(=O)Nc2nc(-c3ccc(S(=O)(=O)N4CCOCC4)cc3)cs2)c1	5	50*	3	21	-7
COc1ccc(C)c2sc(=NC(=O)c3cccc(N4C(=O)CCC4=O)c3)n(C)c12	5	-18	2	3	9
COc1cccc(/C=C/C(=O)OCC(=O)N2c3ccccc3NC(=O)C2(C)C)c1	-1	56*	2	20	-1
COc1cccc(CNS(=O)(=O)c2ccccc2Br)c1	.	-20	.	33	.
Fc1ccc(C2CCCN2Cc2nc(Cc3ccccc3)no2)cc1 (stereo not drawn)	-3	-26	-1	4	-2
COc1cccc(N2CCN(C(=O)CCc3nnc4ccc(N5CCCC5)nn34)CC2)c1	-3	2	-1	2	-8
Cc1ccc(Nc2nc(NCc3ccco3)c3ccccc3n2)cc1	13	-3	13	50*	-29
Cc1n[nH]c(=O)nc1NCCc1ccccc1	1	0	0	40*	-6
O=C(OCC(=O)N1CCCc2ccccc21)c1cc(S(=O)(=O)N2CCOCC2)ccc1O	0	6	1	6	-6
CC(O)C(NS(=O)(=O)c1ccc(Cl)cc1)C(=O)OCC(=O)c1c[nH]c2ccccc12 (stereo not drawn)	2	58*	4	19	-8
O=C(/C=C/c1cccs1)NC(=S)NNC(=O)Cc1cccs1	7	26	9	67*	-5
CC1CC(C)CN(C(=S)Nc2ccc(SC(F)F)cc2)C1 (stereo not drawn)	-1	15	0	41*	-10
Cc1c(Br)c([N+](=O)[O-])nn1CC(=O)NC1CCCCCC1	2	-4	2	1	-3
Cc1ccsc1C(=O)Nc1ccc(OCc2ccccc2)cc1	-1	54*	0	17	-7
O=C1NC(=S)NC1=Cc1ccccc1O	.	12	.	47*	.
N#CC(C#N)=Cc1c(N2CCN(c3ccccc3)CC2)nc2ccccn2c1=O	-2	0	-1	7	-15
O=C(Nc1ccc(N2CCOCC2)cc1)C1(c2ccc(Cl)cc2)CCC1	18	27	11	44*	-14
NS(=O)(=O)c1cc2c(cc1Cl)NC=NS2(=O)=O	0	-26	1	2	-6
COc1cccc(Nc2cc(C)c3ccccc3n2)c1	-2	-15	-1	-3	-6
Nc1c(C(=O)NCC2CCCO2)c2nc3ccccc3nc2n1-c1ccccc1 (stereo not drawn)	8	50*	5	27	-15

Screening results (PubChem)
